# ChEMBL document CHEMBL2417487, “Asteriscane-type sesquiterpenoids from the soft coral Sinularia capillosa” (J Nat Prod, 2013)
# pIC50: −log10 of the molar value.
# Legend:
# Amphibalanus amphitrite = assay: Antifouling activity against barnacle Balanus amphitrite Darwin; assay type: functional, organism-based
# Outline: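 Barnacle nauplii were reared to cyprids at 26−28 °C and fed Chaetoceros gracilis, reaching the cyprid stage within four days. Fresh cyprids were used for testing, and the value is reported as IC50.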
# [1] = Antiinflammatory activity in BALB/c mouse splenocytes assessed as inhibition of LPS-induced TNFalpha production at 10 uM after 24 hrs; assay type: functional; conditions: Splenocyte
# Outline: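 BALB/c mouse splenocyte suspensions were cultured in RPMI 1640 with 10% FBS. Compounds were dissolved in DMSO and given at 10 μM for 24 h, followed by LPS stimulation at 1 μg/mL. NK-007 at 100 nM served as positive control. TNF-α in culture supernatants was measured with cytometric bead array kits and reported as inhibitory rate.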
# HepG2 = assay: Cytotoxicity against human HepG2 cells by MTT assay; assay type: functional, cell-based
# SK-OV-3 = assay: Cytotoxicity against human SKOV3 cells by MTT assay; assay type: functional, cell-based
# HCT-8 = assay: Cytotoxicity against human HCT8 cells by MTT assay; assay type: functional, cell-based
# A549 = assay: Cytotoxicity against human A549 cells by MTT assay; assay type: functional, cell-based
# BGC-823 = assay: Cytotoxicity against human BGC823 cells by MTT assay; assay type: functional, cell-based
Structure (SMILES),pIC50 (Amphibalanus amphitrite),inhibition at 10 µM [1] [%],IC50 (HepG2) [µg/mL],IC50 (SK-OV-3) [µg/mL],IC50 (HCT-8) [µg/mL],IC50 (A549) [µg/mL],IC50 (BGC-823) [µg/mL],EC50 (Amphibalanus amphitrite) [µg/mL]
CC(=O)CC/C=C(/C)C[C@H]1CC(C)(C)CC1=O [(-)-SINULARONE A],4.13,23,–,–,–,–,–,–
C/C1=C/C2=CC(C)(C)C[C@]2(OO)[C@H](C)CC[C@@H]1O,–,–,> 10,> 10,> 10,> 10,> 10,–
CC1=CC2=CC(C)(C)C[C@@]23O[C@]1(O)CC[C@H]3C,–,–,> 10,> 10,> 10,> 10,> 10,–
CC(=O)CC/C=C(/C)C[C@@H]1CC(C)(C)CC1=O,–,–,–,–,–,–,–,13.9
C/C1=C/C2=C(CC(C)(C)[C@@H]2O)[C@H](C)CC[C@@H]1O,–,16,> 10,> 10,> 10,> 10,> 10,–
C[C@@H]1CC[C@]2(O)O[C@]13CC(C)(C)CC3=C[C@@]2(C)O,4.27,21,> 10,> 10,> 10,> 10,> 10,–
C[C@@H]1CC[C@]2(O)O[C@]13CC(C)(C)[C@H](O)C3=C[C@@]2(C)O,–,–,> 10,> 10,> 10,> 10,> 10,–
CC1=C[C@]2(O)CC(C)(C)C[C@]23O[C@@]1(O)CC[C@H]3C,–,–,> 10,> 10,> 10,> 10,> 10,–
C/C1=C/C2=CC(C)(C)C[C@@]2(OO)[C@H](C)CC[C@@H]1O,–,–,> 10,> 10,> 10,> 10,> 10,–
C/C1=C/[C@]23O[C@]2(CC(C)(C)C3=O)[C@H](C)CC[C@@H]1O,–,–,> 10,> 10,> 10,> 10,> 10,–
CC1=C[C@@]23CC(C)(C)C[C@@]2(O)[C@H](C)CC[C@@H]1O3,–,–,> 10,> 10,> 10,> 10,> 10,–
C[C@@H]1CCC(=O)[C@](C)(O)/C=C2/CC(C)(C)C[C@@H]21,5.01,–,> 10,> 10,> 10,> 10,> 10,–
CC(=O)/C=C1/CC(C)(C)C[C@]12OC(=O)CC[C@H]2C,–,–,> 10,> 10,> 10,> 10,> 10,–
CC(=O)C[C@@H]1CC(C)(C)C=C1[C@]1(C)CCC(=O)O1,–,–,> 10,> 10,> 10,> 10,> 10,–
CC(=O)CC/C=C(/C)CC1=CC(C)(C)CC1=O,–,–,> 10,> 10,> 10,> 10,> 10,–
C/C1=C/C2=C(CC(C)(C)C2=O)[C@H](C)CC[C@@H]1O,–,–,> 10,> 10,> 10,> 10,> 10,–
C/C1=C/C2=C(CC(C)(C)C2=O)[C@H](C)CCC1=O,–,–,> 10,> 10,> 10,> 10,> 10,–
CC1(C)CC2=C[C@@](C)(O)[C@@]3(O)CC[C@@](C)(O)[C@]2(C1)O3,–,–,> 10,> 10,> 10,> 10,> 10,–
C/C(=C/CC[C@H](C)O)CC1=CC(C)(C)CC1=O,–,–,> 10,> 10,> 10,> 10,> 10,–
C/C1=C/C2=C(CC(C)(C)[C@H]2O)[C@H](C)CC[C@@H]1O,–,–,> 10,> 10,> 10,> 10,> 10,–
